ChEMBL document CHEMBL1129245, “N-heteroaryl-2-phenyl-3-(benzyloxy)piperidines: a novel class of potent orally active human NK1 antagonists” (J Med Chem, 1996)
Each block holds one molecule with its values, some of them ahead of it.

Experiments:
Rattus norvegicus [1] = species on record: Rattus norvegicus; experiment: Degradation of compound in incubations at 25 uM with normal rat liver microsomes after 15 min relative to initial concentration of 1 uM; type: functional
Summary of the method: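 Incubated at 25 µM with normal rat liver microsomes; P-450 at 1.45 nM/mg microsomal protein. Sampled at 15 min, 1 h, 4 h and 24 h. Remaining substrate reported relative to an initial level of 1.0, n = 1.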

Substance-P receptor = Substance-P receptor (Homo sapiens, UniProt P25103); experiment: Displacement of [125 I]-Tyr8 SP from the cloned human Tachykinin receptor 1 expressed in CHO cells; type: cell-based
Oryctolagus cuniculus = species on record: Oryctolagus cuniculus; experiment: Displacement of [3H]diltiazem from rabbit skeletal muscle calcium channel; type: tissue-based; conditions: Muscle tissue
Rattus norvegicus [2] = species on record: Rattus norvegicus; experiment: Degradation of compound in incubations at 25 uM with normal rat liver microsomes after 24 hour relative to initial concentration of 1 uM; type: functional
Summary of the method: (§1)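 Each compound incubated at 25 µM with normal rat liver microsomes, P-450 at 1.45 nM/mg microsomal protein. Remaining substrate sampled at 15 min, 1 h, 4 h and 24 h and expressed relative to an initial concentration of 1.0. Single determination (n = 1).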

Rattus norvegicus [3] = species on record: Rattus norvegicus; experiment: Degradation of compound in incubations at 25 uM with normal rat liver microsomes after 1 hour relative to initial concentration of 1 uM; type: functional; summary of the method: as §1
Rattus norvegicus [4] = species on record: Rattus norvegicus; experiment: Degradation of compound in incubations at 25 uM with normal rat liver microsomes after 4 hour relative to initial concentration of 1 uM; type: functional; summary of the method: as §1
Rattus norvegicus [5] = experiment: Plasma concentration after 3 mg/kg peroral dosing in rat at 4 hr; type: ADME, organism-based; parameters: dose 3 mg/kg, route oral; conditions: in vivo, po
Rattus norvegicus [6] = experiment: Plasma concentration after 3 mg/kg peroral dosing in rat at 2 hr; type: ADME, organism-based; parameters: dose 3 mg/kg, route oral; conditions: in vivo, po
[7] = Bioavailability in rat; type: ADME, organism-based; conditions: in vivo
Rattus norvegicus [8] = experiment: Plasma concentration of 3 mg/kg iv after 4 hr in rats; type: ADME, organism-based; parameters: dose 3 mg/kg, route intravenous; conditions: in vivo
Summary of the method: (§2)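 Rats given compound intravenously and orally in solution. Three rats per time point sampled for plasma drug levels. Pharmacokinetic parameters calculated from the plasma concentration–time data using standard equations. Data reported as mean ± SEM.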

Rattus norvegicus [9] = experiment: Plasma concentration after 3 mg/kg peroral dosing in rat at 1 hr; type: ADME, organism-based; parameters: dose 3 mg/kg, route oral; conditions: in vivo, po
Rattus norvegicus [10] = experiment: Plasma concentration of 3 mg/kg iv after 6 hr in rats; type: ADME, organism-based; parameters: dose 3 mg/kg, route intravenous; conditions: in vivo; summary of the method: as §2
Rattus norvegicus [11] = experiment: Plasma concentration after 3 mg/kg peroral dosing in rat at 6 hr; type: ADME, organism-based; parameters: dose 3 mg/kg, route oral; conditions: in vivo, po
[12] = Plasma clearance after intravenous administration iv dosing of 3 mg/kg in rat; type: ADME, organism-based; parameters: dose 3 mg/kg, route intravenous
Rattus norvegicus [13] = experiment: Plasma concentration after 3 mg/kg peroral dosing in rat at 8 hr; type: ADME, organism-based; parameters: dose 3 mg/kg, route oral; conditions: in vivo, po
Rattus norvegicus [14] = experiment: Plasma concentration after 3 mg/kg peroral dosing in rat at 0.5 hr; type: ADME, organism-based; parameters: dose 3 mg/kg, route oral; conditions: in vivo, po
Rattus norvegicus [15] = experiment: Plasma concentration of 3 mg/kg iv after 0.5 hr in rats; type: ADME, organism-based; parameters: dose 3 mg/kg, route intravenous; conditions: in vivo; summary of the method: as §2
Rattus norvegicus [16] = experiment: Plasma concentration of 3 mg/kg iv after 2 hr in rats; type: ADME, organism-based; parameters: dose 3 mg/kg, route intravenous; conditions: in vivo; summary of the method: as §2
Rattus norvegicus [17] = experiment: Plasma concentration after 3 mg/kg peroral dosing in rat at 0.25 hr; type: ADME, organism-based; parameters: dose 3 mg/kg, route oral; conditions: in vivo, po
Rattus norvegicus [18] = experiment: Plasma concentration of 3 mg/kg iv after 1 hr in rats; type: ADME, organism-based; parameters: dose 3 mg/kg, route intravenous; conditions: in vivo; summary of the method: as §2
[19] = Plasma volume of distribution of the 3 mg/kg in rat; type: ADME, organism-based; parameters: dose 3 mg/kg; summary of the method: as §2
Rattus norvegicus [20] = experiment: Plasma concentration of 3 mg/kg iv after 0.25 hr in rats; type: ADME, organism-based; parameters: dose 3 mg/kg, route intravenous; conditions: in vivo; summary of the method: as §2
Rattus norvegicus [21] = experiment: Plasma concentration after 3 mg/kg peroral dosing in rat at 0.083 h; type: ADME, organism-based; parameters: dose 3 mg/kg, route oral; conditions: in vivo, po

Chain of Substance-P receptor (P25103 whole entry): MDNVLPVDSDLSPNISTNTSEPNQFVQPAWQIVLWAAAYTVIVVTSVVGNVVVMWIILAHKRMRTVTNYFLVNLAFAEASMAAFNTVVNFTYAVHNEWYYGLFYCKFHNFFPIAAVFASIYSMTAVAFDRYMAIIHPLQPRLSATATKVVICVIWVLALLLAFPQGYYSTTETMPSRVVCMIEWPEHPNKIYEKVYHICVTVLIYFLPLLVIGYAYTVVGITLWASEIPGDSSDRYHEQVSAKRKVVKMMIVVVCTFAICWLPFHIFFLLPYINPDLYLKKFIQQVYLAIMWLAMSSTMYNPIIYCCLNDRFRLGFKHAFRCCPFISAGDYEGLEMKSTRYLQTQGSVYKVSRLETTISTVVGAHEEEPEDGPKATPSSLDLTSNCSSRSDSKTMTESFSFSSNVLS

SMILES: FC(F)(F)c1cc(CO[C@H]2CCCN(Cc3cocn3)[C@H]2c2ccccc2)cc(C(F)(F)F)c1
Relative oncentration (Rattus norvegicus [1]): 0.05 µM
IC50 (Substance-P receptor): 1000 pM
Binding affinity (Oryctolagus cuniculus): 23 µM

SMILES: FC(F)(F)c1cc(CO[C@H]2CCCN(Cc3ccco3)[C@H]2c2ccccc2)cc(C(F)(F)F)c1
IC50 (Substance-P receptor): 36000 pM

SMILES: FC(F)(F)c1cc(CO[C@H]2CCCN(Cc3c[nH]cn3)[C@H]2c2ccccc2)cc(C(F)(F)F)c1
Concentration (Rattus norvegicus [2]): 0.18 µM
Concentration (Rattus norvegicus [3]): 0.72 µM
Concentration (Rattus norvegicus [4]): 0.55 µM
Binding affinity (Oryctolagus cuniculus): 2.3 µM

The next lines start with the values.

IC50 (Substance-P receptor): 900 pM
SMILES: FC(F)(F)c1cc(CO[C@H]2CCCN(Cc3cnc[nH]3)[C@H]2c2ccccc2)cc(C(F)(F)F)c1

IC50 (Substance-P receptor): 530 pM
Binding affinity (Oryctolagus cuniculus): 2.06 µM
SMILES: FC(F)(F)c1cc(CO[C@H]2CCCN(Cc3ncc[nH]3)[C@H]2c2ccccc2)cc(C(F)(F)F)c1

Concentration (Rattus norvegicus [5]): 11.2 ng/mL
Concentration (Rattus norvegicus [6]): 36.9 ng/mL
bioavailability [7]: 18%
Concentration (Rattus norvegicus [8]): 13.2 ng/mL
Concentration (Rattus norvegicus [9]): 33.7 ng/mL
Concentration (Rattus norvegicus [10]): < 10 ng/mL
Concentration (Rattus norvegicus [11]): < 10 ng/mL
clearance [12]: 44 mL/min/kg
Concentration (Rattus norvegicus [13]): < 10 ng/mL
Concentration (Rattus norvegicus [14]): 35.1 ng/mL
Concentration (Rattus norvegicus [15]): 581 ng/mL
Concentration (Rattus norvegicus [16]): 71.3 ng/mL
IC50 (Substance-P receptor): 220 pM
Concentration (Rattus norvegicus [17]): 116 ng/mL
Concentration (Rattus norvegicus [18]): 304 ng/mL
Vd [19]: 2.6 L/kg
Concentration (Rattus norvegicus [20]): 826 ng/mL
Concentration (Rattus norvegicus [21]): 40.1 ng/mL
SMILES: FC(F)(F)c1cc(CO[C@H]2CCCN(Cc3nnc[nH]3)[C@H]2c2ccccc2)cc(C(F)(F)F)c1

IC50 (Substance-P receptor): 970 pM
Binding affinity (Oryctolagus cuniculus): 10 µM
SMILES: FC(F)(F)c1cc(CO[C@H]2CCCN(Cc3nnco3)[C@H]2c2ccccc2)cc(C(F)(F)F)c1
